Assay outcomes deposited in PubChem BioAssay by Columbia University Molecular Screening Center.
INS promoter act – activators of insulin promoter-driven GFP, primary screen, imaging, TRM-6 cells, eGFP reporter, cell count; actives 0.81% (n = 130,000); activation, % at 2 µM; plate-scaled: unstimulated 0, stimulated control 100;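 active = activation at 2 µM above a set limit, confirmed on inspection of the cell images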;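 also: share of cells whose green reporter signal exceeds an intensity cutoff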
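System – human fetal islet-derived TRM-6 cells with tamoxifen-inducible insulin promoter–eGFP reporter · Amount – 1,000 cells per well · Schedule – overnight tamoxifen, then two-day compound incubation at 37 °C · Detection – high-content imaging of fixed cells with Hoechst nuclear stain · Read-out – percent cells above green-intensity threshold, converted to percent activation versus plate controls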
The depositor's hits bear a star. The entries come from a sample that favours hits as a whole.

SMILES	INS promoter act
O=C(O)c1oc2ccccc2c1CN1CCN(c2ccccc2)CC1	-9.4
COc1ccc(N2CCN(C(=O)CN(c3ccccc3)S(=O)(=O)c3ccc(OC)cc3)CC2)cc1	80.0*
Cc1ccc(NS(=O)(=O)c2ccc(CCC(=O)NCc3cccnc3)cc2)cc1	137.2
CCC(=O)N1CCc2cc(Br)cc(S(=O)(=O)C3(C(=O)OC)CC3)c21	128.6
CCOC(=O)c1ccccc1NC(=O)Cn1c(-c2nonc2N)nc2ccccc21	204.3
Cc1cccc(C)c1NC(=O)CSc1nnc(C)c(=O)[nH]1	6.7
Cc1c(C#N)c2ccccc2n1CC(=O)NCC1CCCO1 (configuration not stated)	7.1
O=S(=O)(NC1CCCCC1NS(=O)(=O)c1ccc(F)cc1)c1ccc(F)cc1 (configuration not stated)	513.3*
Clc1ccccc1Nc1nc(-c2cccnc2)cs1	358.3*
CC(OC(=O)c1cc2sccc2n1C)C(=O)NCc1ccc(F)cc1 (configuration not stated)	-7.9
Cc1ccc(NS(=O)(=O)c2ccc(CCC(=O)N3CCOCC3)cc2)cc1	188.2
C=CCNC(=O)/C(C#N)=C/c1cn(-c2ccccc2)nc1-c1ccc(OC)c([N+](=O)[O-])c1	-3.6
Cc1ccc2c(Cl)cc(Cl)c(OCC(=O)Nc3cc(C)on3)c2n1	3.3
NS(=O)(=O)c1cccn1-c1ncc(C(F)(F)F)cc1Cl	-6.7
O=C(CCc1ccccc1)Nc1ccc(F)c([N+](=O)[O-])c1	0.0
CCC(=O)Nc1ccc(Cl)c(NC(=O)c2ccc(Br)o2)c1	334.3
CC(OC(=O)c1cc2sccc2n1C)C(=O)NCCc1ccccc1 (configuration not stated)	5.7
CCN(CC)c1ccc(/C=C(/C#N)C(=O)NCc2ccccc2)o1	168.6
COC(=O)c1cc(NC(=O)c2cccc(Cl)c2)c(=O)oc1/C=C/Nc1cc(C)cc(C)c1	809.1*
Cc1cccc(NC(=O)CS(=O)(=O)Cc2ccccc2)n1	0.0
S=C(Nc1ccc(Oc2ccc(NC(=S)NC3CCCCC3)cc2)cc1)NC1CCCCC1	0.0
Cc1ccccc1NC(=O)OCc1cccnc1Sc1ccc(Cl)cc1	0.0
Cc1cc(NC(=O)c2cnn3c(C(F)(F)F)cc(-c4ccccc4)nc23)no1	429.4*
C/C(=N/NC(=O)C1CCCCC1)c1ccc([N+](=O)[O-])cc1	196.9
COc1ccccc1OCCOCCOc1ccc(C)cc1[N+](=O)[O-]	8.1
SMILES	INS promoter act
Cn1ccnc1C(=O)c1cc(SCC(=O)NCc2ccccc2)nc2ccccc12	0.0
CC(=O)COC(=O)c1cccc(N2C(=O)C3C4C=CC(C4)C3C2=O)c1 (configuration not stated)	-12.5
C=CCc1cccc2cc(C(=O)NC(C)(C)C)c(=O)oc12	5.6
Cn1c(CCc2ccccc2)nnc1SCC(=O)N1CCOCC1	322.2
CCCCN1C(=O)C(O)(CC(=O)c2ccccc2OC)c2ccccc21 (configuration not stated)	-2.4
CCOC(=O)CNC(=O)CSc1nnc(Cn2c(=O)sc3ccccc32)n1C	-25.0
CCOC(=O)c1cc(C(C)(C)C)oc1CN	-7.4
c1ccc2c(c1)CCN(Cc1nnnn1Cc1ccc3c(c1)OCO3)C2	-7.0
Cc1cc(NC(=O)CSc2nc3ccsc3c(=O)n2NC(=O)c2ccccc2)no1	435.7*
CSc1ncc(F)c(N(CCO)CCO)n1	155.6
Cc1ccc(S(=O)(=O)Nc2c(C)n(C)n(-c3ccccc3)c2=O)cc1	9.4
CCOC(=O)C1C(=O)CC(C)(O)C(C(=O)OCC)C1c1ccc(C)s1 (configuration not stated)	7.7
CCOC(=O)C1CCCN(S(=O)(=O)c2ccc(C)cc2)C1 (configuration not stated)	0.0
Cc1ccc(NC(=O)CSc2nnc(-c3cccnc3)s2)cc1	9.4
O=C(c1ccc(S(=O)(=O)Cc2ccccc2F)c([N+](=O)[O-])c1)N1CCCC1	0.0
Cn1c(SCC(=O)Nc2ccc(N3CCOCC3)c(Cl)c2)nnc1-c1ccccc1	800.0*
CCC(C)(NC(=O)c1ccccc1)C(=O)O (configuration not stated)	-8.3
Fc1ccc(CNc2nc(-c3ccccc3)nc3ccccc23)cc1	0.0
COc1cccc2c1C(=O)c1c(O)c3c(c(O)c1C2=O)C[C@@](O)(C(C)=O)C[C@@H]3O[C@H]1C[C@H](N)[C@H](O)[C@H](C)O1	354.5*
CC(C)c1ccc(-c2c(C#N)c(N)nc3c2CCCCC3)cc1	-7.1
Cc1cc(C)nc(-n2c(Nc3ccccc3)cc(=O)c3c(C)n(-c4ccccc4)c(=O)nc32)n1	-81.8
O=C(Nc1cccc(C(F)(F)F)c1)c1cc2c(s1)-c1ccccc1OC2	5.6
C=CCNC(=O)c1ccc(OC)cc1OC	5.3
CC(=O)Nc1ccc(OC(=O)c2cc3cc(Br)cc(Br)c3oc2=O)cc1	107.1
COc1cccc(/C=c2/s/c(=C(\C#N)C(=O)N3CCOCC3)n(-c3ccccc3)c2=O)c1	8.6
SMILES	INS promoter act
Cc1nn(C)cc1C(C(=O)NC1CCCCC1)N(C(=O)Cc1cccs1)c1ccc(C(C)C)cc1 (configuration not stated)	200.0*
O=c1c(-c2ccccc2)c(O)nc(SCCN2CCOCC2)n1-c1ccccc1	0.0
O=C(/C=C/c1ccco1)Oc1cc(Br)cc(/C=N/NC(=O)c2ccccc2O)c1	3.8
Cc1ccccc1CCN(C(=O)CN1C(=O)c2ccccc2S1(=O)=O)C(C(=O)NCC1CCCO1)c1ccncc1 (configuration not stated)	-5.4
COc1cccc(-n2c(SCC(N)=O)nc3c([nH]c4ccccc43)c2=O)c1	252.2*
CC(C)C[C@@H]1NC(=O)N(CCN2CCOCC2)C1=O	2.8
O=C(OC1CCc2ccccc2C1=O)c1ccccc1O (configuration not stated)	-12.9
CCCSc1nnc(CN2CCOCC2)n1C	418.8*
O=C(Nc1cccc2cccnc12)c1ccc2c(c1)OCCO2	6.9
COc1ccc(NC(=O)CSc2nnc(CCC(=O)O)c(=O)n2N)cc1	-7.1
Cn1nnnc1SCC(=O)Nc1ccc(Oc2ccc(Cl)cc2)cc1	0.0
CCCN1C(=O)/C(=C\C=C2/Sc3ccccc3N2CC)SC1=S	387.8*
c1ccc(Nc2nc(-c3cccnc3)cs2)nc1	0.0
O=C(O)/C=C/C(=O)NCCc1ccccc1	321.4*
O=C1/C(=C\c2ccco2)SC(=S)N1Cc1ccccc1	150.0*
CN(C)S(=O)(=O)c1cccc(C(=O)Nc2ccccc2)c1	7.1
CC1(C)CC(=O)C/C(=N\NC(=O)C2CC2c2ccccc2)C1 (configuration not stated)	-5.6
CCOC(=O)N1CCC(NC(=O)C(CC(C)C)NC(=O)C2CCC(C)CC2)CC1 (configuration not stated)	2.8
CC(C)(C)n1ncc2c(=O)n(Cc3ccc(Cl)c(Cl)c3)cnc21	8.3
COn1c(=O)c(-c2cccs2)[n+]([O-])c2ccccc21	87.2*
Cc1ccnc(SCC(=O)N2CCc3ccccc3C2)n1	0.0
Cc1ccc(NC(=O)CSCC(=O)Nc2ccc(N3CCOCC3)c(Cl)c2)cc1	0.0
COc1ccc(NS(=O)(=O)c2ccc(OCC(=O)N3CCOCC3)cc2)cc1	0.0
CN(C)S(=O)(=O)c1cccc(NC(=O)Cc2ccc(Cl)cc2)c1	9.1
